Test results reported in the RNAGym collection of RNA variant scans (doi:10.1002/anie.201605470).

B1: Osa-1-4 twister ribozyme (parent)
chain: CCGCCUAACACUGCCAAUGCCGGUCCCAAGCCCGGAUAAAAGUGGAGGGGGCGG

Variants of: B1
Assay: self-cleavage, relative activity (ratio to wild type); higher = more cleavage; co-transcriptional
How it was run: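 Relative activity is the fraction cleaved divided by that of the wild-type ribozyme. The library came from a DNA template for a 54-nucleotide Oryza sativa twister ribozyme, doped at the 48 positions downstream of the cleavage site with 97 % wild-type base and 1 % of each other base. After 2 h of in vitro transcription at 37 °C with co-transcriptional self-cleavage, the RNA was reverse-transcribed with a template-switching oligonucleotide, amplified by PCR and deep-sequenced, and reads with or without upstream sequence gave the cleavage status.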
CCGCCUAACACUGCCAAUGCCGGUCCCACGCCCGGAUAAAAGUGGAGGAGGCGG showed a self-cleavage of 0.02. For CCGCCUAACACUGCCAAUCCCGGUCCCACGCCCGGAUAAAAGUGGAGGGGGCGG, the self-cleavage was 0.02. In the case of CCGCCUAACACUGCCAAUUCCGGUCCCACGCCCGGAUAAAAGUGGAGGGGGCGG, the self-cleavage is reported as 0.03. Work on CCGCCUAACACUGCCAAUACCGGUCCCACGCCCGGAUAAAAGUGGAGGGGGCGG yielded a self-cleavage of 0.04. Variant CCGCCUAACACUGCCAAUGCCGGUCCCACGCCCGGAUAAAAGUGUAGGGGGCGG has a self-cleavage of 0.01. Variant CCGCCUAACACUGCCAAUGCCGGUCCCACGCCCGGAUAAAAGUGAAGGGGGCGG has a self-cleavage of 0.02. Work on CCGCCUAACACUGCCAAUGCCGGUCCCACGCCCGGAUAAAAGUGCAGGGGGCGG yielded a self-cleavage of 0.01. CCGCCUAACACUGCCAAUGCCGGUCCCACGCCUGGAUAAAAGUGGAGGGGGCGG gave a self-cleavage of 0.03. For CCGCCUAACACUGCCAAUGCCGGUCCCACGCCGGGAUAAAAGUGGAGGGGGCGG, the self-cleavage was 0.01. Work on CCGCCUAACACUGCCAAUGCCGGUCCCACGCCAGGAUAAAAGUGGAGGGGGCGG yielded a self-cleavage of 0.04. Variant CCGCCUAACACUGCCAAUGCCGGUCCCACGCCCGGAUAAAAGUCGAGGGGGCGG has a self-cleavage of 0.05. Variant CCGCCUAACACUGCCAAUGCCGGUCCCACGCCCGGAUAAAAGUAGAGGGGGCGG has a self-cleavage of 0.04. Work on CCGCCUAACACUGCCAAUGCCGGUCCCACGCCCGGAUAAAAGUUGAGGGGGCGG yielded a self-cleavage of 0.05. CCGCCUAACACUGCCAAUGCCGGUCCCACGCCCGGAUAAAAGUGGAGGGGGGGG gave a self-cleavage of 0.05. Variant CCGCCUAACACUGCCAAUGCCGGUCCCACGCCCGGAUAAAAGUGGAGGGGGAGG has a self-cleavage of 0.06. Work on CCGCCUAACACUGCCAAUGCCGGUCCCACGCCCGGAUAAAAGUGGAGGGGGUGG yielded a self-cleavage of 0.06. With CCGCCUAACACUGCCAAUGCCGGUCCCACUCCCGGAUAAAAGUGGAGGGGGCGG the self-cleavage was 0.02. For CCGCCUAACACUGCCAAUGCCGGUCCCACCCCCGGAUAAAAGUGGAGGGGGCGG, the self-cleavage was 0.01. In the case of CCGCCUAACACUGCCAAUGCCGGUCCCACACCCGGAUAAAAGUGGAGGGGGCGG, the self-cleavage is reported as 0.02. CCGCCUAACACUGCCAAUGCCGGUCCCACGCCCGGAUAAAAGUGGAAGGGGCGG gave a self-cleavage of 0.02. In the case of CCGCCUAACACUGCCAAUGCCGGUCCCACGCCCGGAUAAAAGUGGACGGGGCGG, the self-cleavage is reported as 0.02. CCGCCUAACACUGCCAAUGCCGGUCCCACGCCCGGAUAAAAGUGGAUGGGGCGG showed a self-cleavage of 0.03. Work on CCGCCUAACACUUCCAAUGCCGGUCCCACGCCCGGAUAAAAGUGGAGGGGGCGG yielded a self-cleavage of 0.01. CCGCCUAACACUCCCAAUGCCGGUCCCACGCCCGGAUAAAAGUGGAGGGGGCGG showed a self-cleavage of 0.01. With CCGCCUAACACUACCAAUGCCGGUCCCACGCCCGGAUAAAAGUGGAGGGGGCGG the self-cleavage was 0.02. For CCGCCUAACACUGCCAAUGCCGGUCCCACGCCCCGAUAAAAGUGGAGGGGGCGG, the self-cleavage was 0.03. In the case of CCGCCUAACACUGCCAAUGCCGGUCCCACGCCCAGAUAAAAGUGGAGGGGGCGG, the self-cleavage is reported as 0.04. For CCGCCUAACACUGCCAAUGCCGGUCCCACGCCCUGAUAAAAGUGGAGGGGGCGG, the self-cleavage was 0.03. Work on CCGCCUAACACUGCCAAUGCCGGUCCCACGCCCGGAUAAAAGUGGAGCGGGCGG yielded a self-cleavage of 0.02. CCGCCUAACACUGCCAAUGCCGGUCCCACGCCCGGAUAAAAGUGGAGUGGGCGG gave a self-cleavage of 0.01. For CCGCCUAACACUGCCAAUGCCGGUCCCACGCCCGGAUAAAAGUGGAGAGGGCGG, the self-cleavage was 0.01. For CCGCCUAACACUGCCAAUGCCGGUCCCACGCCCGGAUAAAAUUGGAGGGGGCGG, the self-cleavage was 0.01. CCGCCUAACACUGCCAAUGCCGGUCCCACGCCCGGAUAAAACUGGAGGGGGCGG showed a self-cleavage of 0.02. Variant CCGCCUAACACUGCCAAUGCCGGUCCCACGCCCGGAUAAAAAUGGAGGGGGCGG has a self-cleavage of 0.03. CCGCCUAACACUGCCAAUGCCGGUCCCACGACCGGAUAAAAGUGGAGGGGGCGG showed a self-cleavage of 0.02. CCGCCUAACACUGCCAAUGCCGGUCCCACGGCCGGAUAAAAGUGGAGGGGGCGG showed a self-cleavage of 0.02. CCGCCUAACACUGCCAAUGCCGGUCCCACGUCCGGAUAAAAGUGGAGGGGGCGG gave a self-cleavage of 0.02. CCGCCUAACACUGCCAAUGCCGGUCCCACGCCCGAAUAAAAGUGGAGGGGGCGG gave a self-cleavage of 0.04. Work on CCGCCUAACACUGCCAAUGCCGGUCCCACGCCCGCAUAAAAGUGGAGGGGGCGG yielded a self-cleavage of 0.02. CCGCCUAACACUGCCAAUGCCGGUCCCACGCCCGUAUAAAAGUGGAGGGGGCGG showed a self-cleavage of 0.05. With CCGCCUAACACUGCCAAUGCCGGUCCCACGCGCGGAUAAAAGUGGAGGGGGCGG the self-cleavage was 0.03. Work on CCGCCUAACACUGCCAAUGCCGGUCCCACGCUCGGAUAAAAGUGGAGGGGGCGG yielded a self-cleavage of 0.03. With CCGCCUAACACUGCCAAUGCCGGUCCCACGCACGGAUAAAAGUGGAGGGGGCGG the self-cleavage was 0.03. CCGCCUAACACUGCCAAUGCCGUUCCCACGCCCGGAUAAAAGUGGAGGGGGCGG showed a self-cleavage of 0.02. For CCGCCUAACACUGCCAAUGCCGCUCCCACGCCCGGAUAAAAGUGGAGGGGGCGG, the self-cleavage was 0.02. In the case of CCGCCUAACACUGCCAAUGCCGAUCCCACGCCCGGAUAAAAGUGGAGGGGGCGG, the self-cleavage is reported as 0.05. Variant CCGCCUAACACUGCCAAUGCCCGUCCCACGCCCGGAUAAAAGUGGAGGGGGCGG has a self-cleavage of 0.03. CCGCCUAACACUGCCAAUGCCUGUCCCACGCCCGGAUAAAAGUGGAGGGGGCGG showed a self-cleavage of 0.05. Work on CCGCCUAACACUGCCAAUGCCAGUCCCACGCCCGGAUAAAAGUGGAGGGGGCGG yielded a self-cleavage of 0.08.
